Active and inactive are the calls of the source. No cut-off for these calls is given here.
Legend:
[1] = target: T1, Melanocyte-stimulating hormone receptor (Homo sapiens, UniProt Q01726); experiment: Displacement of [125I]-[Nle4, D-Phe7]alpha-MSH from human melanocortin 1 receptor expressed in HEK293 cells; format: cell-based
Method in brief: (§1)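 Whole HEK293 cells stably expressing each hMCR, seeded 48 h before assay (50000 cells/well), washed in MEM with 25 mM bicarbonate. Cells incubated 40 min at 37 °C with unlabeled peptide plus [125I]-NDP-α-MSH (33.06 pM, 20000 cpm/well) in MEM, 25 mM HEPES pH 7.4, 0.2% BSA, 1 mM 1,10-phenanthroline, leupeptin, bacitracin. Cells washed, lysed with NaOH/Triton X-100, and gamma-counted. IC50 by nonlinear fit, two experiments in triplicate […].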
Target sequence in this assay (Q01726 whole entry): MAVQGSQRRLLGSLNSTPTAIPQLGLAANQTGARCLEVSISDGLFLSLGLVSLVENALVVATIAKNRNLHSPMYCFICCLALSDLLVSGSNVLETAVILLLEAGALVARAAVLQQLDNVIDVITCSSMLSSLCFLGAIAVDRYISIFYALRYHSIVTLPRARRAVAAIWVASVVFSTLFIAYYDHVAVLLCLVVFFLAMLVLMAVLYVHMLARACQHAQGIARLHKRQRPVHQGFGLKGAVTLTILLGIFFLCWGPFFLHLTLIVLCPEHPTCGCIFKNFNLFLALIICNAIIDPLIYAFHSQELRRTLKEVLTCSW

[2] = target: T2, Melanocortin receptor 3 (Homo sapiens, UniProt P41968); experiment: Agonist activity at human melanocortin 3 receptor expressed in HEK293 cells assessed as cAMP accumulation at 10 uM realtive to MT2; format: functional, cell-based
T2 sequence (P41968 whole entry): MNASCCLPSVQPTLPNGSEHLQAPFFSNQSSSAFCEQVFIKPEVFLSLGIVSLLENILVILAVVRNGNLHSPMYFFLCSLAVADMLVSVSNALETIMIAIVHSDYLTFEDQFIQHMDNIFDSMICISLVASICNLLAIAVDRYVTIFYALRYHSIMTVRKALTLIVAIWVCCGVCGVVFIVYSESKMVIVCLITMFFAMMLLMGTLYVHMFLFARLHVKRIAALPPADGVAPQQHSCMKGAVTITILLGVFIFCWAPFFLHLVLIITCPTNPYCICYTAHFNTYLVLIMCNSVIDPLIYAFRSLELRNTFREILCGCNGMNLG
Method in brief: (§2)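 cAMP accumulation assay in stably transfected HEK293 cells: 0.5 mM IBMX preincubation, 3 min ligand exposure at 37 °C, [3H]cAMP/PKA binding read-out against a standard curve. The cAMP produced at 10 μM ligand is expressed as percent of that produced by 10 μM MT-II (% max effect).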

[3] = target: T3, Melanocortin receptor 5 (Homo sapiens, UniProt P33032); experiment: Agonist activity at human melanocortin 5 receptor expressed in HEK293 cells assessed as cAMP accumulation at 10 uM realtive to MT2; format: functional, cell-based; method in brief: as §2
T3 sequence (P33032 whole entry): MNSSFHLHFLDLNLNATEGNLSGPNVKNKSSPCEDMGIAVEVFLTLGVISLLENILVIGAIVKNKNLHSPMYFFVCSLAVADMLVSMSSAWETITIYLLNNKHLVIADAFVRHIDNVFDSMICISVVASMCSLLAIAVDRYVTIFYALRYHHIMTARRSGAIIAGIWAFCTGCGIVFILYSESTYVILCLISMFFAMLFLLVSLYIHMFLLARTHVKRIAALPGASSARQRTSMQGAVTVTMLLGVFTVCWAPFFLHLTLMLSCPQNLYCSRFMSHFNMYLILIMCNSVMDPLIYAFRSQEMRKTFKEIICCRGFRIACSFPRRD

[4] = target: T1, Melanocyte-stimulating hormone receptor; experiment: Agonist activity at human melanocortin 1 receptor expressed in HEK293 cells assessed as cAMP accumulation; format: functional, cell-based
Method in brief: (§3)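 Stably transfected HEK293 cells seeded 48 h before assay (50000 cells/well), rinsed, preincubated 1 min at 37 °C in Earle's balanced salt solution with 0.5 mM IBMX, then given peptide at varying concentrations for 3 min at 37 °C. Stopped with ice-cold Tris/EDTA and boiling 7 min. cAMP measured by [3H]cAMP competition for PKA against a standard curve. EC50 by nonlinear least-squares fit, mean of two experiments in triplicate.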
Target sequence in this assay (Q01726 whole entry): as the sequence (Q01726 whole entry) above

[5] = target: T4, Melanocortin receptor 4 (Homo sapiens, UniProt P32245); experiment: Displacement of [125I]-[Nle4, D-Phe7]alpha-MSH from human melanocortin 4 receptor expressed in HEK293 cells at 10 uM; format: cell-based
T4 sequence (P32245 whole entry): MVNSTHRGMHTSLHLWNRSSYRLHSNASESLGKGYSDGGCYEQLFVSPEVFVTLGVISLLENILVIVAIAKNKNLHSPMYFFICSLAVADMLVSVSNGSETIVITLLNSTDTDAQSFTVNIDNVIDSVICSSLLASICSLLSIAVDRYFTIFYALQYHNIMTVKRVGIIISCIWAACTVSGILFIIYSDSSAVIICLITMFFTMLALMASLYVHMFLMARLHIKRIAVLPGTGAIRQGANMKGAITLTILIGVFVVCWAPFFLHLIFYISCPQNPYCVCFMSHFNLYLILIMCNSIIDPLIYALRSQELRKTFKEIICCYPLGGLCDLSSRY

[6] = target: T4, Melanocortin receptor 4; experiment: Agonist activity at human melanocortin 4 receptor expressed in HEK293 cells assessed as cAMP accumulation at 10 uM; format: functional, cell-based; method in brief: as §2
[7] = target: T3, Melanocortin receptor 5; experiment: Displacement of [125I]-[Nle4, D-Phe7]alpha-MSH from human melanocortin 5 receptor expressed in HEK293 cells; format: cell-based; method in brief: as §1
[8] = target: T1, Melanocyte-stimulating hormone receptor; experiment: Agonist activity at human melanocortin 1 receptor expressed in HEK293 cells assessed as cAMP accumulation at 10 uM realtive to MT2; format: functional, cell-based; method in brief: as §2
Target sequence in this assay (Q01726 whole entry, looked up): as the sequence (Q01726 whole entry) above

[9] = target: T2, Melanocortin receptor 3; experiment: Displacement of [125I]-[Nle4, D-Phe7]alpha-MSH from human melanocortin 3 receptor expressed in HEK293 cells; format: cell-based; method in brief: as §1
[10] = target: T3, Melanocortin receptor 5; experiment: Agonist activity at human melanocortin 5 receptor expressed in HEK293 cells assessed as cAMP accumulation at 10 uM; format: functional, cell-based; method in brief: as §2
[11] = target: T4, Melanocortin receptor 4; experiment: Agonist activity at human melanocortin 4 receptor expressed in HEK293 cells assessed as cAMP accumulation at 10 uM realtive to MT2; format: functional, cell-based; method in brief: as §2
[12] = target: T2, Melanocortin receptor 3; experiment: Agonist activity at human melanocortin 3 receptor expressed in HEK293 cells assessed as cAMP accumulation; format: functional, cell-based; method in brief: as §3
[13] = target: T2, Melanocortin receptor 3; experiment: Displacement of [125I]-[Nle4, D-Phe7]alpha-MSH from human melanocortin 3 receptor expressed in HEK293 cells at 10 uM; format: cell-based
[14] = target: T4, Melanocortin receptor 4; experiment: Displacement of [125I]-[Nle4, D-Phe7]alpha-MSH from human melanocortin 4 receptor expressed in HEK293 cells; format: cell-based; method in brief: as §1
[15] = target: T2, Melanocortin receptor 3; experiment: Agonist activity at human melanocortin 3 receptor expressed in HEK293 cells assessed as cAMP accumulation at 10 uM; format: functional, cell-based; method in brief: as §2
[16] = target: T1, Melanocyte-stimulating hormone receptor; experiment: Agonist activity at human melanocortin 1 receptor expressed in HEK293 cells assessed as cAMP accumulation at 10 uM; format: functional, cell-based; method in brief: as §2
Target sequence in this assay (Q01726 whole entry, looked up): as the sequence (Q01726 whole entry) above

[17] = target: T3, Melanocortin receptor 5; experiment: Antagonist activity at human melanocortin 5 receptor expressed in HEK293 cells; format: functional, cell-based
Method in brief: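 Antagonism at hMC5R in the HEK293 cAMP assay (IBMX, 3 min at 37 °C, [3H]cAMP/PKA read-out). Four antagonist doses spanning 10−10 to 10−6 M were tested against MT-II agonist dose-response curves. pA2 derived by Schild analysis.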

[18] = target: T4, Melanocortin receptor 4; experiment: Agonist activity at human melanocortin 4 receptor expressed in HEK293 cells assessed as cAMP accumulation; format: functional, cell-based; method in brief: as §3
[19] = target: T3, Melanocortin receptor 5; experiment: Agonist activity at human melanocortin 5 receptor expressed in HEK293 cells assessed as cAMP accumulation; format: functional, cell-based; method in brief: as §3
[20] = target: T1, Melanocyte-stimulating hormone receptor; experiment: Displacement of [125I]-[Nle4, D-Phe7]alpha-MSH from human melanocortin 1 receptor expressed in HEK293 cells at 10 uM; format: cell-based
Target sequence in this assay (Q01726 whole entry, looked up): as the sequence (Q01726 whole entry) above

[21] = target: T3, Melanocortin receptor 5; experiment: Displacement of [125I]-[Nle4, D-Phe7]alpha-MSH from human melanocortin 5 receptor expressed in HEK293 cells at 10 uM; format: cell-based

| IC50 [1] [nM] | Activity [2] [%] | Activity [3] [%] | EC50 [4] [nM] | Activity [6] | IC50 [7] [nM] | Activity [8] [%] | IC50 [9] [nM] | Activity [10] | Activity [11] [%] | EC50 [12] [nM] | IC50 [14] [nM] | other results | Structure (SMILES) |
| --- | --- | --- | --- | --- | --- | --- | --- | --- | --- | --- | --- | --- | --- |
| > 2000 | > 100 | 0 | 810 | inactive | 38 | 92 | > 1000 | inactive | 0 | > 4000 | – | Activity [5]: inactive | N=C(N)NCCC[C@@H]1NC(=O)[C@@H](Cc2ccccc2)NC(=O)[C@H](CC2CCCCC2)NC(=O)c2cc([N+](=O)[O-])ccc2SC[C@@H](C(N)=O)NC(=O)[C@H](Cc2c[nH]c3ccccc23)NC1=O |
| 1000 | 0 | 0 | 100 | inactive | > 2000 | 105 | – | inactive | 1 | – | > 1000 | Activity [13]: inactive; Activity [15]: inactive | N=C(N)NCCC[C@@H]1NC(=O)[C@@H](Cc2ccccc2)NC(=O)[C@H](Cc2cnc[nH]2)NC(=O)c2cc([N+](=O)[O-])ccc2SC[C@@H](C(N)=O)NC(=O)[C@@H](Cc2c[nH]c3ccccc23)NC1=O |
| – | – | – | – | – | – | – | – | – | – | – | – | IC50 ([1]; hek293): > 10000 nM; EC50 ([4]; hek293): > 1000 nM; IC50 ([9]; hek293): > 1000 nM; EC50 ([12]; hek293): 150 nM | NC(=O)[C@@H]1CSc2ccc([N+](=O)[O-])cc2C(=O)N[C@@H](Cc2cnc[nH]2)C(=O)N[C@@H](Cc2ccc(N)cc2)C(=O)N[C@@H](CCCN=C(N)N)C(=O)N[C@@H](Cc2c[nH]c3ccccc23)C(=O)N1 |
| – | 21 | 0 | – | inactive | – | 0 | – | inactive | 0 | – | – | Activity [16]: inactive; pA2 [17]: 8.3 | N=C(N)NCCC[C@@H]1NC(=O)[C@H](Cc2ccc3ccccc3c2)NC(=O)[C@H](Cc2cnc[nH]2)NC(=O)c2cc([N+](=O)[O-])ccc2SC[C@@H](C(N)=O)NC(=O)[C@H](Cc2c[nH]c3ccccc23)NC1=O |
| 3.7 | – | – | 2 | – | 190 | – | 40 | – | – | 2 | 47 | EC50 [18]: 37 nM; EC50 [19]: 44 nM | NC(=O)[C@@H]1CSc2ccc([N+](=O)[O-])cc2C(=O)N[C@@H](Cc2cnc[nH]2)C(=O)N[C@H](Cc2ccccc2)C(=O)N[C@@H](CCCN=C(N)N)C(=O)N[C@@H](Cc2c[nH]c3ccccc23)C(=O)N1 |
| – | – | – | – | – | – | – | – | – | – | – | – | IC50 ([1]; hek293): > 2000 nM; IC50 ([7]; hek293): 130 nM; IC50 ([9]; hek293): > 1000 nM; IC50 ([14]; hek293): > 5000 nM; EC50 ([12]; hek293): 50 nM | NC(=O)[C@@H]1CSc2ccc([N+](=O)[O-])cc2C(=O)N[C@@H](Cc2cnc[nH]2)C(=O)N[C@@H](Cc2ccc3ccccc3c2)C(=O)N[C@@H](CCCN=C(N)N)C(=O)N[C@@H](Cc2c[nH]c3ccccc23)C(=O)N1 |
| – | 0 | 0 | – | inactive | – | 0 | – | inactive | 0 | – | – | Activity [5]: inactive; Activity [20]: inactive; Activity [13]: inactive; Activity [21]: inactive; Activity [15]: inactive; Activity [16]: inactive | N=C(N)NCCC[C@@H]1NC(=O)[C@@H](Cc2ccccc2)NC(=O)[C@H]2C[C@@H](O)CN2C(=O)c2cc([N+](=O)[O-])ccc2SC[C@@H](C(N)=O)NC(=O)[C@H](Cc2c[nH]c3ccccc23)NC1=O |
| 760 | – | – | > 10000 | – | 760 | – | 190 | – | – | – | – | – | NC(=O)[C@@H]1CSc2ccc([N+](=O)[O-])cc2C(=O)N[C@@H](Cc2cnc[nH]2)C(=O)N[C@H](Cc2ccc3ccccc3c2)C(=O)N[C@@H](CCCN=C(N)N)C(=O)N[C@@H](Cc2c[nH]c3ccccc23)C(=O)N1 |
| 180 | – | – | 71 | – | 340 | – | 610 | – | – | 56 | > 1000 | – | NC(=O)[C@@H]1CSc2ccc([N+](=O)[O-])cc2C(=O)N[C@@H](Cc2cnc[nH]2)C(=O)N[C@H](Cc2ccccc2)C(=O)N[C@@H](CCCN=C(N)N)C(=O)N[C@@H](Cc2ccc3ccccc3c2)C(=O)N1 |
| > 1000 | 40 | 0 | > 1000 | inactive | 560 | 52 | – | inactive | 0 | > 5000 | – | Activity [5]: inactive; Activity [13]: inactive | N=C(N)NCCC[C@@H]1NC(=O)[C@@H](Cc2ccccc2)NC(=O)C2(Cc3ccccc3C2)NC(=O)c2cc([N+](=O)[O-])ccc2SC[C@@H](C(N)=O)NC(=O)[C@H](Cc2c[nH]c3ccccc23)NC1=O |
| > 1000 | > 100 | 0 | – | inactive | 58 | 0 | 380 | inactive | 0 | > 1000 | > 1000 | Activity [16]: inactive | N=C(N)NCCC[C@@H]1NC(=O)[C@@H](Cc2ccccc2)NC(=O)[C@@H]2CCCN2C(=O)c2cc([N+](=O)[O-])ccc2SC[C@@H](C(N)=O)NC(=O)[C@H](Cc2c[nH]c3ccccc23)NC1=O |

— ChEMBL document CHEMBL1150264, “Design and microwave-assisted synthesis of novel macrocyclic peptides active at melanocortin receptors: discovery of potent and selective hMC5R receptor antagonists” (J Med Chem, 2008)
